Assay results reported in ChEMBL document CHEMBL4411267, “Phloroglucinols from the Roots of Garcinia dauphinensis and Their Antiproliferative and Antiplasmodial Activities” (J Nat Prod, 2019).

How the values were obtained:
A2780 = test: Antiproliferative activity against human A2780 cells assessed as reduction in cell viability incubated for 48 hrs by Alamar blue assay; type: functional, cell-based; conditions: A2780, 48 h
Plasmodium falciparum = test: Antiplasmodial activity against Plasmodium falciparum Dd2 assessed as reduction in parasite viability incubated for 72 hrs by SYBR Green I dye based assay; type: functional, organism-based; conditions: Dd2, 72 h
Summary of the method: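 Ring-stage parasite cultures at 1% parasitemia and 1% hematocrit, exposed to samples for 72 h at 37 °C under 5% CO2/5% O2/90% N2. Viability read by DNA quantitation with SYBR Green I in lysis buffer (0.33 μL dye per mL, 25 μL added). IC50 by nonlinear regression curve fitting; mean ± SD of three independent experiments.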

[1] = Selectivity index, ratio of IC50 for antiproliferative activity against human A2780 cells to IC50 for antiplasmodial activity against Plasmodium falciparum Dd2; type: functional

CCC(C)C(=O)c1c(O)cc(O)c(C/C=C(\C)CCC=C(C)C)c1O (stereo not drawn)
IC50 (A2780): 12.4 µM

C=C(C)CCC(Cc1c(O)cc(O)c(C(=O)[C@@H](C)CC)c1O)/C(C)=C/CC=C(C)C (stereo partly drawn)
IC50 (Plasmodium falciparum): 12 µM | IC50 (A2780): 7 µM

C=C1[C@@H](Cc2c(O)cc(O)c(C(=O)[C@@H](C)CC)c2O)CCC(C)(C)[C@@H]1CC=C(C)C
IC50 (Plasmodium falciparum): 0.8 µM | IC50 (A2780): 15.2 µM | Ratio IC50 [1]: 20

CC[C@H](C)C(=O)c1c(O)cc(O)c(CC(CCC(C)(C)O)/C(C)=C/CC=C(C)C)c1O (stereo partly drawn)
IC50 (Plasmodium falciparum): 8.3 µM

CC[C@H](C)C(=O)c1c(O)cc(O)c(CCC(C)(O)CCC=C(C)C)c1O (stereo partly drawn)
IC50 (Plasmodium falciparum): 5.4 µM | IC50 (A2780): 6.4 µM

CC[C@H](C)C(=O)c1c(O)cc(O)c(CC2=C(C)[C@@H](CC=C(C)C)C(C)(C)CC2)c1O
IC50 (Plasmodium falciparum): 4.7 µM | IC50 (A2780): 4.5 µM

CC(C)=CCC/C(C)=C/Cc1c(O)cc(O)c(C(=O)C(C)C)c1O
IC50 (Plasmodium falciparum): 12.5 µM | IC50 (A2780): 16.4 µM

CC[C@H](C)C(=O)c1c(O)cc2c(c1O)C[C@@H]1C(C)(C)CCC[C@@]1(C)O2 (relative stereo)
IC50 (Plasmodium falciparum): 14.1 µM

C[C@@H]1CC[C@H]2[C@@H](C)C(=O)O[C@@H]3O[C@@]4(C)CC[C@@H]1[C@]32OO4 [ARTEMISININ]
IC50 (Plasmodium falciparum): 0.0085 µM

CC(C)=CCC/C(C)=C/CC/C(C)=C/CC[C@]1(C)CCc2cc(O)cc(C)c2O1 [DELTA-TOCOTRIENOL]
IC50 (Plasmodium falciparum): 5.3 µM | IC50 (A2780): 19.7 µM

CCC(C)C(=O)c1c(O)cc(O)c2c1O[C@](C)(CCC=C(C)C)[C@@H](O)C2 (stereo partly drawn) [EMPETRIKARINOL B]
IC50 (A2780): 10 µM
